Experimental data from different studies.
Protocols differ between the studies behind these lines.
Cell line: MDA-MB-231
Effect on: cell growth or viability

`COCCC(=O)Nc1ccccc1/N=c1\cc(-c2ccc3c(c2)OCO3)oc2ccccc12` gave an inhibition of 8.73% (CCK-8; 1 µM).
`O=C(Nc1ccc(Oc2nc3ccccc3n3cnnc23)cc1)Nc1cccc(Cl)c1` has a viability of 100% (MTT; 3.125 µM, 24 h).
For `CCNc1nc2ccc(-c3c/c(=N\c4ccccc4NC(=O)CCN)c4ccccc4o3)cc2o1`, the inhibition was 54.2% (CCK-8; 1 µM).
The EC50 of `Cc1ccc(C=NNC(=O)C2CC(=O)N(c3ccc(F)cc3F)C2)cc1` (centres unmarked) is reported as 22.8 µM (MTT; 72 h).
`COc1cccc2c1C(=O)c1c(O)c3c(c(O)c1C2=O)C[C@@](O)(C(=O)CO)C[C@@H]3O[C@H]1C[C@H](N)[C@H](O)[C@H](C)O1` gave an IC50 of 6.08 µM (MTT; 24 h).
`O=C(Nc1ccc(Cl)cc1)Nc1ccc(Oc2nc3ccccc3n3cnnc23)cc1` has a viability of 46.6% (MTT; 100 µM, 24 h).
For `COc1ccc2/c(=N/c3ccccc3NC(=O)[C@H](C)N)cc(-c3ccc4c(c3)OCCO4)oc2c1`, the inhibition was 13.8% (CCK-8; 1 µM).
`Nc1nc(S)nc(O)c1N=Cc1cn(-c2ccccc2)nc1-c1ccccc1` gave a CC50 of > 20 µM (48 h).
With `COc1cccc2c1C(=O)c1c(O)c3c(c(O)c1C2=O)C[C@@](O)(C(=O)CO)C[C@@H]3O[C@H]1C[C@H](N)[C@H](O)[C@H](C)O1` the EC50 was 0.022 µM (MTT; 72 h).
`O=C(Nc1ccccc1)Nc1ccc(Oc2nc3ccccc3n3cnnc23)cc1` gave a viability of 59.2% (MTT; 50 µM, 24 h).
The EC50 of `CCN(N=Cc1ccc(Br)cc1)C(=O)C1CC(=O)N(c2ccc(F)cc2F)C1` (centres unmarked) is reported as 32.9 µM (MTT; 72 h).
`NCCC(=O)Nc1ccc(/N=c2\cc(-c3ccc4c(c3)OCO4)oc3ccccc23)cc1` gave an inhibition of 5.95% (CCK-8; 1 µM).
`COc1ccc(-c2nn(-c3ccccc3)cc2C=Nc2c(N)nc(S)nc2O)cc1` gave a CC50 of > 20 µM (48 h).
The viability of `COc1cccc(NC(=O)Nc2ccc(Oc3nc4ccccc4n4cnnc34)cc2)c1` is reported as 91.5% (MTT; 3.125 µM, 24 h).
